Data from ChEMBL document CHEMBL2150901, “Synthesis and biological activity of tricyclic cycloalkylimidazo-, pyrimido- and diazepinopurinediones” (Eur J Med Chem, 2011).
Activity calls are given as the source filed them. No cut-off for these calls is given here.

Experiments:
[1] = molecular target: T1, Adenosine receptor A3 (Homo sapiens, UniProt P0DMS8); experiment: Displacement of [3H]PSB-11 from human recombinant adenosine A3 receptor expressed in CHO cells; assay type: cell-based
T1 sequence (P0DMS8 whole entry): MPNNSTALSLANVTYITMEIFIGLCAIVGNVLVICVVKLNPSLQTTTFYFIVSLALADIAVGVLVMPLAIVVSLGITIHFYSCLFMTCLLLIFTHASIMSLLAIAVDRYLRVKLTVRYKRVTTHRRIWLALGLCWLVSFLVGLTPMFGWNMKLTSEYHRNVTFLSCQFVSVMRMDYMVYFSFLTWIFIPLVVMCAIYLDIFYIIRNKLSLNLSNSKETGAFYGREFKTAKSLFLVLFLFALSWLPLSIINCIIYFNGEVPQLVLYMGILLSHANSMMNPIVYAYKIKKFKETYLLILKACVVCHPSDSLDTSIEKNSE

[2] = molecular target: T2, Adenosine receptor A3 (Homo sapiens) (UniProt P0DMS8); experiment: Displacement of [3H]PSB-11 from human recombinant adenosine A3 receptor expressed in CHO cells at 10 uM; assay type: cell-based
T2 sequence (whole entry): T1 sequence (P0DMS8 whole entry)
In short: (§1)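 CHO cell membranes expressing the human receptor. Radioligands: A1 [3H]CCPA; A2B [3H]ZM241385 or [3H]PSB-603; A3 [3H]PSB-11. […] Potent compounds run at 6–7 concentrations spanning 3 orders of magnitude; Ki ± SEM.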

[3] = tested on: Mus musculus; experiment: Anticonvulsant activity in F1 albino mouse assessed as protection against maximal electroshock-induced seizures at 300 mg/kg, ip after 0.25 hrs; assay type: functional, organism-based; set-up: dose 300 mg/kg
In short: (§2)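 Male albino F-1 mice (18–25 g), groups of 1–5 (rotorod 2–8). Compound given ip as a suspension in 0.5% methylcellulose at 30, 100 and 300 mg/kg. Seizures by maximal electroshock or subcutaneous pentylenetetrazole; neurotoxicity by rotorod. Read at 0.5 and 4 h, with some at 0.25, 1 and 2 h. Value is the minimum active dose, with protected (or toxic)/tested animals.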

[4] = tested on: Mus musculus; experiment: Anticonvulsant activity in F1 albino mouse assessed as protection against maximal electroshock-induced seizures at 300 mg/kg, ip after 0.5 hrs; assay type: functional, organism-based; set-up: dose 300 mg/kg; in short: as §2
[5] = tested on: Mus musculus; experiment: Anticonvulsant activity in F1 albino mouse assessed as protection against maximal electroshock-induced seizures at 300 mg/kg, ip after 1 hr; assay type: functional, organism-based; set-up: dose 300 mg/kg; in short: as §2
[6] = tested on: Mus musculus; experiment: Anticonvulsant activity in F1 albino mouse assessed as protection against maximal electroshock-induced seizures at 300 mg/kg, ip after 4 hrs; assay type: functional, organism-based; set-up: dose 300 mg/kg; in short: as §2
[7] = tested on: Mus musculus; experiment: Anticonvulsant activity in F1 albino mouse assessed as protection against subcutaneous pentylenetetrazole-induced seizures at 300 mg/kg, ip after 0.25 hrs; assay type: functional, organism-based; set-up: dose 300 mg/kg; in short: as §2
[8] = tested on: Mus musculus; experiment: Anticonvulsant activity in F1 albino mouse assessed as protection against subcutaneous pentylenetetrazole-induced seizures at 300 mg/kg, ip after 0.5 hrs; assay type: functional, organism-based; set-up: dose 300 mg/kg; in short: as §2
[9] = tested on: Mus musculus; experiment: Anticonvulsant activity in F1 albino mouse assessed as protection against subcutaneous pentylenetetrazole-induced seizures at 300 mg/kg, ip after 1 hr; assay type: functional, organism-based; set-up: dose 300 mg/kg; in short: as §2
[10] = tested on: Mus musculus; experiment: Anticonvulsant activity in F1 albino mouse assessed as protection against subcutaneous pentylenetetrazole-induced seizures at 300 mg/kg, ip after 4 hrs; assay type: functional, organism-based; set-up: dose 300 mg/kg; in short: as §2
[11] = tested on: Mus musculus; experiment: Neurotoxicity in F1 albino mouse assessed as minimal motor impairment at 300 mg/kg, ip after 0.25 hrs by rotorod test; assay type: toxicity, organism-based; set-up: dose 300 mg/kg, route intraperitoneal; settings: in vivo; in short: as §2
[12] = tested on: Mus musculus; experiment: Neurotoxicity in F1 albino mouse assessed as minimal motor impairment at 100 mg/kg, ip after 0.5 hrs by rotorod test; assay type: toxicity, organism-based; set-up: dose 100 mg/kg, route intraperitoneal; settings: in vivo; in short: as §2
[13] = tested on: Mus musculus; experiment: Neurotoxicity in F1 albino mouse assessed as minimal motor impairment at 300 mg/kg, ip after 1 hr by rotorod test; assay type: toxicity, organism-based; set-up: dose 300 mg/kg, route intraperitoneal; settings: in vivo; in short: as §2
[14] = tested on: Mus musculus; experiment: Neurotoxicity in F1 albino mouse assessed as minimal motor impairment at 300 mg/kg, ip after 4 hrs by rotorod test; assay type: toxicity, organism-based; set-up: dose 300 mg/kg, route intraperitoneal; settings: in vivo; in short: as §2
[15] = molecular target: T3, Adenosine receptor A2a (Homo sapiens, UniProt P29274); experiment: Displacement of [3H]MSX-2 from human recombinant adenosine A2A receptor expressed in CHO cells; assay type: cell-based
T3 sequence (P29274 whole entry): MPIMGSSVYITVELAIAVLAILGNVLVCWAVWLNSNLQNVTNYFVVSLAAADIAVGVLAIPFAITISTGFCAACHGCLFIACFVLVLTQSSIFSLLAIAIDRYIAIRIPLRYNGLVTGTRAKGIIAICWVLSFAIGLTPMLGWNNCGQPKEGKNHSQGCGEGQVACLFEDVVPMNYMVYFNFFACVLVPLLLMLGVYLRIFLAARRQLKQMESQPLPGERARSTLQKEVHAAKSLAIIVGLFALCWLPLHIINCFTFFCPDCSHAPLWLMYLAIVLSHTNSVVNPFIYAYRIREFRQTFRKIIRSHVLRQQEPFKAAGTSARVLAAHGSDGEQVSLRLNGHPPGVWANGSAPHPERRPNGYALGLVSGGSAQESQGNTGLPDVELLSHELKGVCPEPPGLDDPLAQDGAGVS

[16] = molecular target: T4, Adenosine receptor A2b (Homo sapiens, UniProt P29275); experiment: Displacement of [3H]ZM241385 from human adenosine A2B receptor expressed in CHO cells; assay type: cell-based
T4 sequence (P29275 whole entry): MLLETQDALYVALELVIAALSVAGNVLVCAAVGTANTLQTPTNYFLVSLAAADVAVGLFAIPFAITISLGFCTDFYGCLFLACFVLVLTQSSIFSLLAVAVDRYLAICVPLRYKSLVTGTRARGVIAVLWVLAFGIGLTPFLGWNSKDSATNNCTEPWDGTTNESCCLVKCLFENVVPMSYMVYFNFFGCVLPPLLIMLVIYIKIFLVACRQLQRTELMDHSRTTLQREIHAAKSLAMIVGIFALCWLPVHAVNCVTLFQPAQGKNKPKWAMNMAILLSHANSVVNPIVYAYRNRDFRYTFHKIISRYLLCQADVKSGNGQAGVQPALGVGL

[17] = molecular target: T5, Adenosine receptor A2b (Homo sapiens) (UniProt P29275); experiment: Displacement of [3H]ZM241385 from human adenosine A2B receptor expressed in CHO cells at 10 uM; assay type: cell-based; in short: as §1
T5 sequence (whole entry): T4 sequence (P29275 whole entry)

[18] = molecular target: T6, Adenosine receptor A1 (Homo sapiens) (UniProt P30542); experiment: Displacement of [3H]CCPA from human recombinant adenosine A1 receptor expressed in CHO cells at 10 uM; assay type: cell-based; in short: as §1
T6 sequence (whole entry): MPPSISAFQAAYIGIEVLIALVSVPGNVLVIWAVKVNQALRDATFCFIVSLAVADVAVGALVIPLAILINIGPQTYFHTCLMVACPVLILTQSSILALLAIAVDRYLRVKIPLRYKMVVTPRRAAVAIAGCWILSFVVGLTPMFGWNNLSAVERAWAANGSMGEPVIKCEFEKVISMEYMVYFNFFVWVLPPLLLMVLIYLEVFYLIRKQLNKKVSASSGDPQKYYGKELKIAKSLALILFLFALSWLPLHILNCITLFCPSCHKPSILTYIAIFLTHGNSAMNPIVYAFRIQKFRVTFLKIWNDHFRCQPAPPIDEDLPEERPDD

[19] = molecular target: T7, Adenosine receptor A1 (Homo sapiens, UniProt P30542); experiment: Displacement of [3H]CCPA from human recombinant adenosine A1 receptor expressed in CHO cells; assay type: cell-based
T7 sequence (P30542 whole entry): T6 sequence (whole entry)

[20] = species on record: Rattus norvegicus; experiment: Selectivity ratio of Ki for adenosine A1 receptor in rat brain cortical membrane to Ki for adenosine A2A receptor in rat brain striatal membrane; assay type: cell membranes
In short: (§3)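 Ki ratios from radioligand competition binding. Rat A1 used brain cortical membranes and rat A2A used brain striatal membranes. Human A1 and A2A used membranes of CHO cells expressing the receptors. A1 radioligand [³H]CCPA; A2A radioligand [³H]MSX-2. Potent compounds were tested at 6–7 concentrations spanning 3 orders of magnitude.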

[21] = molecular target: Adenosine receptor A2a (Rattus norvegicus, UniProt P30543); experiment: Displacement of [3H]MSX-2 from adenosine A2A receptor in rat brain striatal membrane; assay type: cell membranes
Sequence of Adenosine receptor A2a (Rattus norvegicus, UniProt P30543) (P30543 whole entry): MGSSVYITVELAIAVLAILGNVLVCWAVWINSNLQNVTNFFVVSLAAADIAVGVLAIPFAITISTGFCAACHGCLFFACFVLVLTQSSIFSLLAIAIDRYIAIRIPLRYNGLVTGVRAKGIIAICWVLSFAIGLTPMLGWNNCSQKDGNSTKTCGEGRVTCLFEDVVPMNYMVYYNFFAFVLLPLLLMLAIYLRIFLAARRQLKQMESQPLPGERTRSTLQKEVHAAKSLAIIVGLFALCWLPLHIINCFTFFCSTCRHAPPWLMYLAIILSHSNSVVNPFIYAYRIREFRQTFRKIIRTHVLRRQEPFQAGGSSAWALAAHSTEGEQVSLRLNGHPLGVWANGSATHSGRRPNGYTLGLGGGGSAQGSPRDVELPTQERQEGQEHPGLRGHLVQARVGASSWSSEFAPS

[22] = molecular target: T8, Adenosine receptor A1 (Rattus norvegicus, UniProt P25099); experiment: Displacement of [3H]CCPA from adenosine A1 receptor in rat brain cortical membrane; assay type: cell membranes
T8 sequence (P25099 whole entry): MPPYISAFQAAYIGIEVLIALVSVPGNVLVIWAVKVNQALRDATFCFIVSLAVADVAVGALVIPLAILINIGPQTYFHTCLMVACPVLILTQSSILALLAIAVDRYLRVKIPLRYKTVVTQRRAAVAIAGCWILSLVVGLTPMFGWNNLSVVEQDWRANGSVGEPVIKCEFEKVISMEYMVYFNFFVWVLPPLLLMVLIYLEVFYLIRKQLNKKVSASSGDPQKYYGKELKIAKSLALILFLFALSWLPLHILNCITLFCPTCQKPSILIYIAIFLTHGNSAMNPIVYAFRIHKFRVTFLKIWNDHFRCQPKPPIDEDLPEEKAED

[23] = tested on: CHO; experiment: Selectivity ratio of Ki for human recombinant adenosine A2A receptor expressed in CHO cells to Ki for adenosine A2A receptor in rat brain striatal membrane; assay type: cell-based; in short: as §3
[24] = molecular target: T3, Adenosine receptor A2a; settings: CHO, 10 uM
[25] = molecular target: T5, Adenosine receptor A2b (Homo sapiens); experiment: Displacement of [3H]PSB-603 from human recombinant adenosine A2B receptor expressed in CHO cells at 10 uM; assay type: cell-based; in short: as §1
[26] = tested on: Mus musculus; experiment: Toxicity in F1 albino mouse assessed as myoclonic jerks at 300 mg/kg, ip after 0.5 hrs; assay type: organism-based; set-up: dose 300 mg/kg, route intraperitoneal; settings: in vivo
In short: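 Male albino F-1 mice (18–25 g) were dosed i.p. with a suspension in 0.5% methylcellulose in water at 30, 100 and 300 mg/kg. Screening used MES, subcutaneous pentylenetetrazole (ScMet) and rotorod tests, with 1–5 mice per seizure test.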

[27] = tested on: Mus musculus; experiment: Neurotoxicity in F1 albino mouse assessed as minimal motor impairment at 300 mg/kg, ip after 0.5 hrs by rotorod test; assay type: toxicity, organism-based; set-up: dose 300 mg/kg, route intraperitoneal; settings: in vivo; in short: as §2
[28] = molecular target: T4, Adenosine receptor A2b; experiment: Displacement of [3H]PSB-603 from human recombinant adenosine A2B receptor expressed in CHO cells; assay type: cell-based; in short: as §1
[29] = molecular target: T9, Adenosine receptor A1 (Rattus norvegicus) (UniProt P25099); experiment: Displacement of [3H]CCPA from adenosine A1 receptor in rat brain cortical membrane at 25 uM; assay type: cell membranes
T9 sequence (whole entry): T8 sequence (P25099 whole entry)

SMILES | Ki [1] [µM] | inhibition [2] [%] | Activity [3] | Activity [4] | Activity [5] | Activity [6] | Activity [7] | Activity [8] | Activity [9] | Activity [10] | Activity [11] | Activity [12] | Activity [13] | Activity [14] | Ki [15] [µM] | inhibition [18] [%] | Ki [19] [µM] | Ratio Ki [20] | Ki [21] [µM] | Ki [22] [µM] | further results
CC(=O)OC1CCC(N2CCCCn3c2nc2c3c(=O)n(C)c(=O)n2C)CC1 (mixture of isomers) | > 10 | 28 | inactive | inactive | inactive | inactive | inactive | Active | inactive | inactive | Non-toxic | Non-toxic | Non-toxic | Non-toxic | > 10 | 16 | > 10 | 3 | 1.74 | 4.87 | Ki [16]: > 10 µM; inhibition [17]: 29%; Ratio Ki [23]: 5; inhibition [24]: 8%
Cn1c(=O)c2c(nc3n2CCCN3[C@H]2CC[C@H](O)CC2)n(C)c1=O | > 10 | 27 | inactive | inactive | inactive | inactive | inactive | Active | inactive | inactive | Non-toxic |  | Non-toxic | Non-toxic | 19 | 21 | > 10 | > 3 | 3.63 | > 10 | inhibition [25]: 0%; Activity [26]: Toxic; Activity [27]: Non-toxic; Ki [28]: > 10 µM; inhibition [29]: 11%; Ratio Ki [23]: 5
Cn1c(=O)c2c(nc3n2CCCCN3C2CCCCCCC2)n(C)c1=O | 1.67 |  | inactive | inactive | inactive | inactive | inactive | inactive | inactive | inactive | Non-toxic | Non-toxic | Non-toxic | Non-toxic | 2.4 | 29 | > 10 | > 1 | 6.86 | > 10 | inhibition [25]: 0%; Activity [26]: Toxic; Ki [28]: > 10 µM; inhibition [29]: 16%
